Results from ChEMBL document CHEMBL1142064, “Concentration-dependent effects of caspofungin on the metabolic activity of Aspergillus species” (2007).

How the values were obtained:
Format in all cases: functional
[1] = system: Aspergillus fumigatus; assay: Metabolic activity of Aspergillus fumigatus determined as X-MEC relative to control
Outline: (§1)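 X-MEC: lowest caspofungin concentration whose percent metabolic activity (optimized XTT, 100 μg/ml XTT, 6.25 μM menadione, 2 h, after 48 h incubation) is at or below a species-specific cutoff. Cutoffs were tested in 5% steps around the species median activity at the microscopic MEC and chosen for best ±1 dilution agreement with the microscopic MEC.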

[2] = system: Aspergillus fumigatus; assay: Metabolic activity of Aspergillus fumigatus at 8 ug/ml by XTT assay relative to control
Outline: (§2)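 Optimized XTT read-out (100 μg/ml XTT, 6.25 μM menadione, 2 h at 37°C) applied after 48 h caspofungin exposure. Percent metabolic activity in the 8 μg/ml well, calculated as background-corrected absorbance (450/630 nm) relative to the drug-free control. Compared within each species against the value at the concentration giving the lowest activity.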

[3] = system: Aspergillus fumigatus; assay: Metabolic activity of Aspergillus fumigatus at 0.5 ug/ml after 2 hrs by XTT assay relative to control
Outline: (§3)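 Wells from the 48 h caspofungin microdilution (0.008 to 8 μg/ml) were read right after microscopic MEC reading. XTT plus menadione was added to final 100 μg/ml XTT and 6.25 μM menadione, then incubated 2 h at 37°C and shaken. Absorbance read at 450 nm with 630 nm reference. Percent metabolic activity = background-subtracted drug well / background-subtracted drug-free control × 100. Triplicate.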

[4] = system: Aspergillus terreus; assay: Metabolic activity of Aspergillus terreus by XTT assay relative to control; outline: as §3
[5] = system: Aspergillus fumigatus; assay: Metabolic activity of Aspergillus fumigatus at 0.75 ug/ml after 2 hrs by XTT assay relative to control; outline: as §3
[6] = system: Aspergillus flavus; assay: Metabolic activity of Aspergillus flavus at 8 ug/ml by XTT assay relative to control; outline: as §2
[7] = system: Aspergillus terreus; assay: Metabolic activity of Aspergillus terreus at 8 ug/ml by XTT assay relative to control; outline: as §2
[8] = system: Aspergillus terreus; assay: Metabolic activity of Aspergillus terreus at 1 ug/ml after 2 hrs by XTT assay relative to control; outline: as §3
[9] = system: Aspergillus fumigatus; assay: Metabolic activity of Aspergillus fumigatus by XTT assay relative to control; outline: as §3
[10] = system: Aspergillus flavus; assay: Metabolic activity of Aspergillus flavus determined as X-MEC relative to control; outline: as §1
[11] = system: Aspergillus flavus; assay: Antifungal activity against Aspergillus flavus after 48 hrs; settings: read-out: MEC
Outline: (§4)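 Broth microdilution following CLSI M38-A in RPMI 1640 with l-glutamine, no bicarbonate, buffered to pH 7.0 with 0.165 M MOPS. Caspofungin twofold dilutions, 0.008 to 8 μg/ml final. Inoculum 2.5 × 10⁴ conidia/ml of clinical isolates. Incubation 37°C for 48 h. MEC read microscopically as the lowest concentration giving short, stubby, highly branched hyphae. Run in triplicate.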

[12] = system: Aspergillus terreus; assay: Metabolic activity of Aspergillus terreus determined as X-MEC relative to control; outline: as §1
[13] = system: Aspergillus terreus; assay: Antifungal activity against Aspergillus terreus after 48 hrs; settings: read-out: MEC; outline: as §4
[14] = system: Aspergillus flavus; assay: Metabolic activity of Aspergillus flavus at 0.25 ug /ml using after 2 hrs by XTT assay relative to control; outline: as §3
[15] = system: Aspergillus terreus; assay: Metabolic activity of Aspergillus terreus at 0.5 ug/ml after 2 hrs by XTT assay relative to control; outline: as §3
[16] = system: Aspergillus flavus; assay: Metabolic activity of Aspergillus flavus at 2 ug /ml after 2 hrs by XTT assay relative to control; outline: as §3
[17] = system: Aspergillus fumigatus; assay: Antifungal activity against Aspergillus fumigatus after 48 hrs; settings: read-out: MEC; outline: as §4

CC[C@H](C)C[C@H](C)CCCCCCCCC(=O)N[C@H]1C[C@@H](O)[C@@H](NCCN)NC(=O)[C@@H]2[C@@H](O)CCN2C(=O)[C@H]([C@H](O)CCN)NC(=O)[C@H]([C@H](O)[C@@H](O)c2ccc(O)cc2)NC(=O)[C@@H]2C[C@@H](O)CN2C(=O)[C@H]([C@@H](C)O)NC1=O [CASPOFUNGIN]
Activity [1]: 60%
Activity [2]: 51%
Activity [3]: 42%
MMC [4]: 1 µg/mL
Activity [5]: 28%
Activity [6]: 20%
Activity [7]: 57%
Activity [8]: 38%
MMC [9]: 0.75 µg/mL
Activity [10]: 40%
minimal effective concentration [11]: 0.25 µg/mL
Activity [12]: 65%
minimal effective concentration [13]: 0.5 µg/mL
Activity [14]: 25%
Activity [15]: 53%
Activity [16]: 17%
minimal effective concentration [17]: 0.5 µg/mL
